# Legend:
# [1] = biological target: T1, Steroid 17-alpha-hydroxylase/17,20 lyase (Homo sapiens, UniProt P05093); test: Inhibition of C-terminal His-tagged recombinant human CYP17A1delta19H mutant expressed in Escherichia coli DH5alpha assessed as decrease in progesterone hydroxylation preincubated for 3 mins followed by NADPH addition measured after 10 mins in presence of cytochrome p450 reductase by LC-MS/MS method
# Outline: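 Purified human CYP17A1 (20 pmol) was preincubated with full-length human CPR (80 pmol) for 20 min at rt. […] After 3 min at 37 °C, 1 mM NADPH was added and the reaction ran 10 min before a TCA stop. The 17α-hydroxy product was read by LC-MS/MS.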
# Homo sapiens = species: Homo sapiens; test: Selectivity ratio of IC50 for C-terminal His-tagged recombinant human CYP21A2deltaH mutant to IC50 for C-terminal His-tagged recombinant human CYP17A1delta19H mutant
# Steroid 21-hydroxylase = Steroid 21-hydroxylase (Homo sapiens, UniProt P08686); test: Inhibition of C-terminal His-tagged recombinant human CYP21A2deltaH mutant expressed in Escherichia coli DH5alpha assessed as decrease in progesterone hydroxylation preincubated for 3 mins followed by NADPH addition measured after 8 mins in presence of cytochrome p450 reductase by LC-MS/MS method
# [2] = biological target: T1, Steroid 17-alpha-hydroxylase/17,20 lyase; test: Inhibition of C-terminal His-tagged recombinant human CYP17A1delta19H mutant expressed in Escherichia coli JM109 cells assessed as decrease in progesterone hydroxylation in presence of cytochrome P450 reductase […]
# T1 sequence (P05093 whole entry, looked up): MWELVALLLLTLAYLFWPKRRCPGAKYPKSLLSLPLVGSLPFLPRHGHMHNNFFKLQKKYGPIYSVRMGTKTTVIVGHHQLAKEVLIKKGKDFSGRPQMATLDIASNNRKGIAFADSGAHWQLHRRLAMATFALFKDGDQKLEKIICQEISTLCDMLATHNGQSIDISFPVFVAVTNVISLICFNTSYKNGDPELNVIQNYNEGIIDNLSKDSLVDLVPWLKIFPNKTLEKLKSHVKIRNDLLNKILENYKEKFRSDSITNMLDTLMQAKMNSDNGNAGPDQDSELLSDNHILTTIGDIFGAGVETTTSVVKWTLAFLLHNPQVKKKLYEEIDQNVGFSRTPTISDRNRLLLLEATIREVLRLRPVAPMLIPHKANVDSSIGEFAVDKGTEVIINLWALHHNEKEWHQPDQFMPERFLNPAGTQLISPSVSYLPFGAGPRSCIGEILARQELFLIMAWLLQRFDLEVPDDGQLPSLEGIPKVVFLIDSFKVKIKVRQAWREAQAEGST
# Steroid 21-hydroxylase, sequence (P08686 whole entry, looked up, stated change not applied): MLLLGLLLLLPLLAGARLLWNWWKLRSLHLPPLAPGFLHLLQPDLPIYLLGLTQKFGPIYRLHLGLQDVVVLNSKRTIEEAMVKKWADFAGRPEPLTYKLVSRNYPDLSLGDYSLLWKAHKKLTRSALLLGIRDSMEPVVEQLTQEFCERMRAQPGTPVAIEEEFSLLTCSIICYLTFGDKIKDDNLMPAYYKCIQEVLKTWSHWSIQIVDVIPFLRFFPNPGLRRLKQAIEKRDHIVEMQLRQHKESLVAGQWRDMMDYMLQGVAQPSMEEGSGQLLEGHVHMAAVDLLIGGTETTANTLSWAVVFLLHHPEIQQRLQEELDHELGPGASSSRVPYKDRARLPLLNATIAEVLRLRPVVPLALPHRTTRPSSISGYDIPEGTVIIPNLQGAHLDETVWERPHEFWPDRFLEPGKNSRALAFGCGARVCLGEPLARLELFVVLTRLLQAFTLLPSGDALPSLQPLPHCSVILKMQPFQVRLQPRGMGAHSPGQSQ
Structure (SMILES),IC50 [1],Ratio IC50 (Homo sapiens),IC50 (Steroid 21-hydroxylase),IC50 [2]
C[C@]12CC[C@H](O)CC1=C(C(N)=O)C[C@@H]1[C@@H]2CC[C@]2(C)C(c3cccnc3)=CC[C@@H]12,22.8 nM,29,673 nM,
C[C@]12CCC(=O)C=C1CC[C@@H]1[C@@H]2CC[C@]2(C)C(c3cccnc3)=CC[C@@H]12,6.13 nM,,0.7 nM,
C[C@]12CC[C@H](O)CC1=CC[C@@H]1[C@@H]2CC[C@]2(C)C(c3ccccc3)=CC[C@@H]12,> 20000 nM,,≥ 700 nM,
C[C@]12CC[C@H](O)CC1=CC[C@@H]1[C@@H]2CC[C@]2(C)C(c3cccnc3)=CC[C@@H]12 [ABIRATERONE],4.94 nM,,,9.4 to 92 nM
C[C@]12CC[C@H](O)CC1=CC[C@@H]1[C@@H]2CC[C@]2(C)C(n3cnc4ccccc43)=CC[C@@H]12 [GALETERONE],28.1 nM,,,
C[C@]12CC[C@H](O)C[C@@H]1C(=O)C[C@@H]1[C@@H]2CC[C@]2(C)C(c3cccnc3)=CC[C@@H]12,12.4 nM,35,440 nM,
C[C@]12CC[C@H](O)CC1=C(C#N)C[C@@H]1[C@@H]2CC[C@]2(C)C(c3cccnc3)=CC[C@@H]12,15.5 nM,,,
C[C@]12CC[C@H](O)C[C@@H]1[C@@H](O)C[C@@H]1[C@@H]2CC[C@]2(C)C(c3cccnc3)=CC[C@@H]12,7.2 nM,33,234 nM,
C[C@]12CC[C@H](O)C[C@@H]1NC(=O)C[C@@H]1[C@@H]2CC[C@]2(C)C(c3cccnc3)=CC[C@@H]12,230 nM,16,3600 nM,

# From ChEMBL document CHEMBL4184341, “Structure-Based Design of Inhibitors with Improved Selectivity for Steroidogenic Cytochrome P450 17A1 over Cytochrome P450 21A2” (J Med Chem, 2018)
